Where a SMILES comes first, the peptide text is derived from it. [ ]: non-standard residue; d: D form.
What was measured:
[1] = molecular target: Kappa-type opioid receptor (Homo sapiens, UniProt P41145); assay: Displacement of [3H]U69,593 from human KOR expressed in HEK293 cells after 90 mins by liquid scintillation counting; assay type: cell-based
How it was run: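 Membranes from HEK-293 cells expressing human KOR incubated 90 min at 25 °C in 100 mM Tris-HCl with 0.3% BSA, with [3H]U69,593 at 2 nM. Nonspecific binding defined with 10 μM U50,488. Filtered on polyethylenimine-presoaked GF/C filters, washed with ice-cold 50 mM Tris-HCl pH 7.4, then scintillation counted. Run in triplicate, ≥3 experiments. Ki from IC50 by Cheng–Prusoff.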

[2] = molecular target: Delta-type opioid receptor (Homo sapiens, UniProt P41143); assay: Displacement of [3H]diprenorphine from human DOR expressed in HEK293 cells after 90 mins by liquid scintillation counting; assay type: cell-based
Delta-type opioid receptor, sequence (P41143 whole entry): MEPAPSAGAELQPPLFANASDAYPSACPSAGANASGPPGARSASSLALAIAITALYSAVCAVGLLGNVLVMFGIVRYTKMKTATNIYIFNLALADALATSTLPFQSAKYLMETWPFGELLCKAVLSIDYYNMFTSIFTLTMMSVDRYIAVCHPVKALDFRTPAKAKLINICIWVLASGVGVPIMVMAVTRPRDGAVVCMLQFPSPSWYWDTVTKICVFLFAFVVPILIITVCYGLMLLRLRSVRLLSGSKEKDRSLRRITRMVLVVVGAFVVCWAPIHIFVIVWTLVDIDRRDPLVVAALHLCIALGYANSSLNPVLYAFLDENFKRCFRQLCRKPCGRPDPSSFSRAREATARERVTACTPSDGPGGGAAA

Mu-type opioid receptor [3] = molecular target: T1, Mu-type opioid receptor (Homo sapiens, UniProt P35372); assay: biochemical
T1 sequence (P35372 whole entry): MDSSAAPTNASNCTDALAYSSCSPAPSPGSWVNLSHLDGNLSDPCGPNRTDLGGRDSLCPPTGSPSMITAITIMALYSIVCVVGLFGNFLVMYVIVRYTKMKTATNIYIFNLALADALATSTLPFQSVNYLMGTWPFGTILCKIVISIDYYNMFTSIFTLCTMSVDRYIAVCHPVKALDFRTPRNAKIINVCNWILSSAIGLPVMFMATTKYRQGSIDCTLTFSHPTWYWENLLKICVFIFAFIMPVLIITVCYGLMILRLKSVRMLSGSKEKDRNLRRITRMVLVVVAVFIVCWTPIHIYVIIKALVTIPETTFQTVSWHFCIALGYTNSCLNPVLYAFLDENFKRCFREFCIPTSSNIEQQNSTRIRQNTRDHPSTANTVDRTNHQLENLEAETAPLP

Mu-type opioid receptor [4] = molecular target: T1, Mu-type opioid receptor; assay type: functional, cell-based, HEK293
Mu-type opioid receptor [5] = molecular target: T1, Mu-type opioid receptor; assay: Partial agonist activity at human MOR expressed in HEK293 cells assessed as inhibition of forskolin-induced cAMP accumulation after 15 mins by cAMP EIA; assay type: functional, cell-based
How it was run: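 Whole HEK-293 cells stably expressing MOR, grown in MEM/10% FBS and plated at 85–95% confluence. Cells washed, placed in serum-free medium with 0.5 mM IBMX, and given 10 μM forskolin ± compound (0.01 nM–100 μM) for 15 min at 37 °C. Lysed in 0.1 N HCl; cAMP in supernatant measured by EIA. Triplicates averaged for IC50 and Emax (% vehicle), 5–6 independent experiments.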

Kappa-type opioid receptor, sequence (P41145 whole entry): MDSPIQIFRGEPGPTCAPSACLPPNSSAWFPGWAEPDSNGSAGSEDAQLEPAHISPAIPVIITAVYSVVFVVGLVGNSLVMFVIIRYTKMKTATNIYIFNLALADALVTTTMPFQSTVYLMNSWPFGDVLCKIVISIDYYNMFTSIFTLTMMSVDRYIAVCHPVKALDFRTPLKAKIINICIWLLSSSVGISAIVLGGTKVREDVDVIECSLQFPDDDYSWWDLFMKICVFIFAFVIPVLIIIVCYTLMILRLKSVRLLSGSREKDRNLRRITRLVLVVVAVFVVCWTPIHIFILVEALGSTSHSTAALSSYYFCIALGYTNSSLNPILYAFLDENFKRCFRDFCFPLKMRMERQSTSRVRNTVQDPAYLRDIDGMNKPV

Compound	Ki [1] [µM]	Ki [2] [µM]	Ki (Mu-type opioid receptor [3]) [µM]	IC50 (Mu-type opioid receptor [4]) [µM]	IC50 (Mu-type opioid receptor [5]) [µM]
CC(=O)N[C@H](Cc1cnc[nH]1)C(=O)N[C@@H](Cc1ccccc1)C(N)=O	> 100	> 100	> 100		
CC(=O)N[C@H](Cc1cnc[nH]1)C(=O)N[C@@H](Cc1ccccc1)C(=O)NCC(N)=O	> 100	> 100	> 100		
CC(=O)N[C@H](CCCCN)C(=O)N[C@@H](Cc1ccccc1)C(N)=O	> 100	> 100	> 100		
CC(=O)N[C@H](CCCCN)C(=O)N[C@@H](Cc1ccccc1)C(=O)NCC(N)=O	> 100	> 100	> 100		
CC(=O)N[C@H](CCCNC(=N)N)C(=O)N[C@@H](Cc1ccccc1)C(N)=O	> 100	> 100	> 100		
CC(=O)N[C@H](CCCNC(=N)N)C(=O)N[C@@H](Cc1ccccc1)C(=O)NCC(N)=O	> 100	> 100	> 100		
NC(=O)[C@H]1CC(=O)NCCC(=O)N[C@H](Cc2c[nH]c3ccccc23)C(=O)N[C@@H](Cc2ccccc2)C(=O)N1	> 100	> 100	0.0059	0.037	
CC(=O)N[C@@H](Cc1c[nH]c2ccccc12)C(=O)N[C@@H](Cc1ccccc1)C(=O)NCC(N)=O (Ac-Trp-Phe-Gly-NH2)	33	0.0121	74		
CC(=O)N[C@H](Cc1c[nH]c2ccccc12)C(=O)N[C@@H](Cc1ccccc1)C(=O)NCC(N)=O (Ac-[dW]-Phe-Gly-NH2)	> 100	> 100	0.0056		0.2
CC(=O)N[C@H](Cc1c[nH]c2ccccc12)C(=O)N[C@@H](Cc1ccccc1)C(N)=O (Ac-[dW]-Phe-NH2)	> 100	0.024	0.0155	> 100	

Source: ChEMBL document CHEMBL2177066, “Opioid activity profiles of oversimplified peptides lacking in the protonable N-terminus” (J Med Chem, 2012)
